ChEMBL document CHEMBL1212734, “In vitro pharmacodynamics of levofloxacin and other aerosolized antibiotics under multiple conditions relevant to chronic pulmonary infection in cystic fibrosis” (2010)
Converted amounts (≈) assume the structure as drawn.

Tests used:
Assay type in all cases: functional
Pseudomonas aeruginosa [1] = test: Antibacterial activity against Pseudomonas aeruginosa by broth dilution method
Method in brief: (§1)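 Broth microdilution MIC per CLSI reference method; twofold serial dilutions in cation-adjusted Mueller-Hinton broth. […] Endpoint read by OD600 and confirmed visually.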

Burkholderia cepacia = test: Antibacterial activity against Burkholderia cepacia clinical isolates by broth dilution method
[2] = system: Stenotrophomonas maltophilia; test: Antibacterial activity against Stenotrophomonas maltophilia by broth dilution method
[3] = system: Achromobacter xylosoxidans; test: Antibacterial activity against Alcaligenes xylosoxidans by broth dilution method
Staphylococcus aureus [4] = test: Antibacterial activity against methicillin-resistant Staphylococcus aureus by broth dilution method; method in brief: as §1
Staphylococcus aureus [5] = test: Antibacterial activity against methicillin-sensitive Staphylococcus aureus by broth dilution method
Pseudomonas aeruginosa [6] = test: Antibacterial activity against Pseudomonas aeruginosa PA1054 assessed as inhibition of biofilm formation by microtiter plate reader assay
Method in brief: (§2)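 Biofilms of cystic fibrosis P. aeruginosa isolates were grown and tested by a previously described method. The endpoint was the biofilm inhibitory concentration, the drug level that prevents biofilm cell growth, compared against planktonic broth-microdilution MICs.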

Pseudomonas aeruginosa [7] = test: Antibacterial activity against Pseudomonas aeruginosa PA1042 assessed as inhibition of biofilm formation by microtiter plate reader assay; method in brief: as §2
Pseudomonas aeruginosa [8] = test: Antibacterial activity against Pseudomonas aeruginosa PA5063 assessed as inhibition of biofilm formation by microtiter plate reader assay; method in brief: as §2
Pseudomonas aeruginosa [9] = test: Antibacterial activity against Pseudomonas aeruginosa PA1054 by broth dilution method; method in brief: as §1
Pseudomonas aeruginosa [10] = test: Antibacterial activity against Pseudomonas aeruginosa PA1042 by broth dilution method; method in brief: as §1
Pseudomonas aeruginosa [11] = test: Antibacterial activity against Pseudomonas aeruginosa PA5063 by broth dilution method; method in brief: as §1
Pseudomonas aeruginosa [12] = test: Antibacterial activity against Pseudomonas aeruginosa ATCC 27853 by broth dilution method; method in brief: as §1
Pseudomonas aeruginosa [13] = test: Antibacterial activity against Pseudomonas aeruginosa PA5043 by broth dilution method; method in brief: as §1
Pseudomonas aeruginosa [14] = test: Antibacterial activity against Pseudomonas aeruginosa PA5043 assessed as inhibition of biofilm formation by microtiter plate reader assay; method in brief: as §2
Pseudomonas aeruginosa [15] = test: Antibacterial activity against Pseudomonas aeruginosa ATCC 27853 assessed as inhibition of biofilm formation by microtiter plate reader assay

Row | Structure (SMILES) | MIC50 (Pseudomonas aeruginosa [1]) [µg/mL] | MIC90 (Pseudomonas aeruginosa [1]) [µg/mL] | MIC50 [2] [µg/mL] | MIC90 [2] [µg/mL] | MIC50 [3] [µg/mL] | MIC90 [3] [µg/mL] | MIC50 (Staphylococcus aureus [4]) [µg/mL] | MIC90 (Staphylococcus aureus [4]) [µg/mL] | MIC50 (Staphylococcus aureus [5]) [µg/mL] | MIC90 (Staphylococcus aureus [5]) [µg/mL] | also measured
1 | NCC[C@H](O)C(=O)N[C@@H]1C[C@H](N)[C@@H](O[C@H]2O[C@H](CN)[C@@H](O)[C@H](O)[C@H]2O)[C@H](O)[C@H]1O[C@H]1O[C@H](CO)[C@@H](O)[C@H](N)[C@H]1O [AMIKACIN] | 16 (≈ 27.3 µM) | > 128 | 128 (≈ 219 µM) | > 128 | > 128 | > 128 | 8 (≈ 13.7 µM) | 16 (≈ 27.3 µM) | 1 (≈ 1.71 µM) | 4 (≈ 6.83 µM) | MIC50 (Burkholderia cepacia): 128 µg/mL (≈ 219 µM); MIC90 (Burkholderia cepacia): > 128 µg/mL; BBC (Pseudomonas aeruginosa [6]): 4 µg/mL; MIC (Pseudomonas aeruginosa [6]; Pseudomonas aeruginosa, PA1054): 1 µg/mL (≈ 1.71 µM); BBC (Pseudomonas aeruginosa [7]): 8 µg/mL; BBC (Pseudomonas aeruginosa [8]): 16 µg/mL; MIC (Pseudomonas aeruginosa [9]): 1 µg/mL (≈ 1.71 µM); MIC (Pseudomonas aeruginosa [10]): 4 µg/mL (≈ 6.83 µM); MIC (Pseudomonas aeruginosa [11]): 2 µg/mL (≈ 3.42 µM); MIC (Pseudomonas aeruginosa [12]): 2 µg/mL (≈ 3.42 µM); MIC (Pseudomonas aeruginosa [13]): 64 µg/mL (≈ 109 µM); BBC (Pseudomonas aeruginosa [14]): 64 µg/mL; BBC (Pseudomonas aeruginosa [15]): 8 µg/mL
2 | O=C(O)c1cn(C2CC2)c2cc(N3CCNCC3)c(F)cc2c1=O [CIPROFLOXACIN] | 1 (≈ 3.02 µM) | 8 (≈ 24.1 µM) | 4 (≈ 12.1 µM) | 16 (≈ 48.3 µM) | 4 (≈ 12.1 µM) | 16 (≈ 48.3 µM) | 16 (≈ 48.3 µM) | > 32 | 0.125 (≈ 0.377 µM) | 0.5 (≈ 1.51 µM) | 
